pEC50, pIC50: −log10 of the molar value.
Legend:
[1] = tested on: Trypanosoma brucei; assay: Binding affinity to Trypanosoma brucei methionyl-tRNA synthetase assessed as change in melting temperature at 100 uM by SYPRO orange dye based thermal shift assay
Summary of the method: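 TbMetRS in 100 mM HEPES pH 7.5, 100 mM NaCl, 10 mM ATP-Mg with SYPRO Orange; compound at 100 µM final. Fluorescence measured in triplicate from 25 to 90 °C in 0.2 °C steps. Tm taken as the temperature of the first-derivative maximum.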

[2] = Inhibition of Trypanosoma brucei methionyl tRNA synthetase preincubated for 15 mins followed by L-methionine substrate addition measured after 120 mins by ATP- depletion chemiluminescence assay
Summary of the method: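 Triplicate. Compound pre-incubated 15 min at room temperature with 50 nM TbMetRS, 200 µg/mL E. coli tRNA, 0.1 U/mL pyrophosphatase, 0.2 mM spermine, BSA, DTT, 25 mM HEPES-KOH pH 7.9, 10 mM MgCl2, 50 mM KCl, 2% DMSO. Started with 100 nM ATP and 32 µM L-methionine; after 120 min, Kinase-Glo luminescence read. IC50 from sigmoidal dose-response fit.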

[3] = tested on: Trypanosoma brucei; assay: Antitrypanosomal activity against Trypanosoma brucei 427 bloodstream forms assessed as parasitic growth inhibition after 48 hrs by alamar blue assay; type: functional; details: Trypanosoma brucei, 427, 48 h
Summary of the method: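 Bloodstream-form strain 427 trypomastigotes cultured in HMI-9 with 10% FBS, penicillin and streptomycin at 37°C, 5% CO2. Seeded at 1 × 10^4 per well, serial compound dilutions from 20 mM DMSO stocks, triplicate. Growth read with Alamar Blue at 48 h; pentamidine run as positive control in each assay.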

[4] = Cytotoxicity against human CRL-1855 cells assessed as cell viability after 48 hrs by alamar blue assay; type: toxicity, cell-based
Summary of the method: (§1)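 CRL-1855 cells grown in RPMI and HepG2 cells in DMEM/F-12, both with 10% FBS, penicillin and streptomycin. Plated at 5 × 10^3 per well with serial compound dilutions in quadruplicate for 48 h. Alamar Blue added for a further 4 h at 37 °C, 5% CO2. OD570–600 viability referenced to untreated cells.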

[5] = Cytotoxicity against human HepG2 cells assessed as cell viability after 48 hrs by alamar blue assay; type: toxicity, cell-based; summary of the method: as §1
[6] = Cmax in mouse at 50 mg/kg, administered through oral gavage by LC-MS analysis; type: ADME, organism-based; set-up: dose 50 mg/kg, route oral; details: in vivo
Summary of the method: (§2)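 Mice dosed by oral gavage at 50 mg/kg in 0.2 mL vehicle (7% tween80, 3% ethanol, 5% DMSO, 0.9% saline); plasma compound levels followed to give Cmax and AUC.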

[7] = AUC in mouse at 50 mg/kg, administered through oral gavage by LC-MS analysis; type: ADME, organism-based; details: in vivo; summary of the method: as §2
[8] = Selectivity index, ratio of EC50 for human CRL-1855 cells to EC50 for Trypanosoma brucei 427 bloodstream forms; type: toxicity, cell-based; details: read-out: Ratio EC50
[9] = tested on: Trypanosoma brucei; assay: (§3) Inhibition of Trypanosoma brucei 427 recombinant full length N-terminal 6His-tagged methionyl tRNA synthetase expressed in Escherichia coli assessed as decrease in incorporation of [3H]L-methionine into tRNA at 10 uM preincubated for 15 mins followed by Escherichia coli tRNA addition measured after 120 mins by scintillation counting method
[10] = tested on: Trypanosoma brucei; assay: as §3, with “1” for “10”

SMILES	ΔTm [1]	pIC50 [2]	pEC50 [3]	further results
Clc1cc(Cl)cc(CN[C@@H]2CCCN(c3nc4nc(Cl)ccc4[nH]3)C2)c1	13.1 °C	6.72	6.00	
CCN(CC)CCCC(C)Nc1c2ccc(Cl)cc2nc2ccc(OC)cc12 (stereo not given) [QUINACRINE]				EC50 at 48 h [4]: 2.12 µM; EC50 at 48 h [5]: 11.9 µM
Clc1cc(Cl)cc(CNC2CN(c3nc4nc(Cl)ccc4[nH]3)C2)c1	6.4 °C	5.66	4.82	
Clc1cc(Cl)cc(CNC2CCCN(c3nc4nc(Cl)ccc4[nH]3)C2)c1 (stereo not given)	18.4 °C	> 7.30	7.09	EC50 at 48 h [4]: 46.2 µM; EC50 at 48 h [5]: > 50 µM
O=C(Cc1cc(Cl)cc(Cl)c1)N1CCCC(c2nc3cc(Cl)ccc3[nH]2)C1 (stereo not given)	7.2 °C	7.22	5.85	EC50 at 48 h [4]: 22.8 µM; EC50 at 48 h [5]: 35.4 µM
Clc1cc(Cl)cc(CO[C@H]2CCCN(c3nc4nc(Cl)ccc4[nH]3)C2)c1	7.5 °C	6.71	5.06	
Clc1cc(Cl)cc(CN[C@H]2CCCN(c3nc4nc(Cl)ccc4[nH]3)C2)c1	19 °C	> 7.30	7.41	EC50 at 48 h [4]: 29.3 µM; EC50 at 48 h [5]: 49 µM; Cmax [6]: 37.6 µM; AUC [7]: 104 µM·h; selectivity ratio [8]: 751
Clc1cc(Cl)cc(CNCCCc2nc3ccc(Cl)nc3[nH]2)c1	12.8 °C	> 7.30	6.51	EC50 at 48 h [4]: 45.7 µM; EC50 at 48 h [5]: 45.6 µM
O=C(Cc1cc(Cl)cc(Cl)c1)N1CCCC(c2nc3c(Cl)cccc3[nH]2)C1 (stereo not given)	7.4 °C	6.03	5.06	
Clc1cc(Cl)cc(CNC2CCN(c3nc4nc(Cl)ccc4[nH]3)CC2)c1	5.8 °C	5.30	4.88	
Clc1cc(Cl)cc(CNC2CCCC(c3nc4nc(Cl)ccc4[nH]3)C2)c1 (stereo not given)	14.2 °C	6.91	6.44	EC50 at 48 h [4]: 33.1 µM; EC50 at 48 h [5]: 32.3 µM
Clc1cc(Cl)cc(CN[C@H]2CCN(c3nc4ccc(Cl)nc4[nH]3)C2)c1	11.4 °C	> 7.30	5.81	
Clc1cc(Cl)cc(CN[C@@H]2CCC[C@H](c3nc4nc(Cl)ccc4[nH]3)C2)c1	13.1 °C	6.97	6.24	
Clc1cc(Cl)cc(CN[C@@H]2CCN(c3nc4ccc(Cl)nc4[nH]3)C2)c1	7.2 °C	6.16	5.05	
Clc1cc(Cl)cc(CNC2CCCCN(c3nc4nc(Cl)ccc4[nH]3)C2)c1 (stereo not given)	6.8 °C	6.17	5.74	
Cc1cc2cc(C(=O)N3CCCC(c4nc5ccccc5[nH]4)C3)ccc2o1 (stereo not given)				inhibition [9]: 78%; inhibition [10]: 20%
N=C(N)c1ccc(OCCCCCOc2ccc(C(=N)N)cc2)cc1 [PENTAMIDINE]			9.05	
Clc1cc(Cl)cc(CNCCSc2nc3nc(Cl)ccc3[nH]2)c1		5.98	5.85	
O=C(Cc1cc(Cl)cc(Cl)c1)N1CCCC(c2nc3ccccc3[nH]2)C1 (stereo not given)	7.8 °C	6.54	< 5.30	
Clc1cc(Cl)cc(CNC2CCCC(c3nc4cc(Cl)ccc4[nH]3)C2)c1 (stereo not given)	12.6 °C	6.24	5.71	
Clc1cc(Cl)cc(CNCCCc2nc3ccc(Cl)cc3[nH]2)c1	10.8 °C	6.61	5.67	
O=C(N[C@H]1CCCN(c2nc3nc(Cl)ccc3[nH]2)C1)c1cc(Cl)cc(Cl)c1	0 °C	< 5.00	< 4.70	
Clc1cc(Cl)cc(CCN2CCCC(c3nc4nc(Cl)ccc4[nH]3)C2)c1 (stereo not given)	6 °C	< 5.00	5.42	
O=C(Nc1cc(Cl)cc(Cl)c1)[C@H]1CCCN(c2nc3nc(Cl)ccc3[nH]2)C1	2.6 °C	< 5.00	< 4.70	
Clc1cc(Cl)cc(NCC2CCCN(c3nc4nc(Cl)ccc4[nH]3)C2)c1 (stereo not given)	14.4 °C	> 7.30	6.46	EC50 at 48 h [4]: 15.4 µM; EC50 at 48 h [5]: 29.2 µM

Reference: ChEMBL document CHEMBL3877291, “Structure-guided design of novel Trypanosoma brucei Methionyl-tRNA synthetase inhibitors” (Eur J Med Chem, 2016)
